# From ChEMBL document CHEMBL3758075, “Synthesis and pharmacological evaluation of nucleoside prodrugs designed to target siderophore biosynthesis in Mycobacterium tuberculosis” (Bioorg Med Chem, 2016)
# Assays:
# [1] = Retention time of compound by RP-HPLC method; type: physicochemical
# Summary of the method: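 Reversed-phase C18 column (5 µm, 4.6 × 250 mm). Mobile phase 20 mM triethylammonium bicarbonate pH 7.5 / acetonitrile. Gradient 5–70% acetonitrile over 10 min, then 90% to 16 min, then 3 min re-equilibration at 5%.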
# [2] = Aqueous stability in pH 1.2 simulated gastric fluid assessed as compound remaining after 2 hrs by HPLC method; type: physicochemical; conditions: simulated gi fluid, pH 1.2, 2 h
# Summary of the method: (§1)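 Compound 100 µM (2% DMSO final) incubated in triplicate at 37 °C in simulated gastric fluid pH 1.2 or 100 mM HEPES pH 7.4. Samples taken at 0 and 120 min, placed on ice and analysed by RP-HPLC for prodrug and released parent; percentage of prodrug remaining at 120 min calculated.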
# [3] = Aqueous stability in pH 7.4 HEPES buffer assessed as compound remaining after 2 hrs by HPLC method; type: physicochemical; conditions: pH 7.4, 2 h; summary of the method: as §1
# [4] = Drug level in pH 7.4 HEPES buffer treated with 100 uM 9-[3-O-(Acetyl)-2,5-dideoxy-2-fluoro-5-{N-(N-2-hydroxybenzoyl)sulfamoyl}amino-b-D-ribofuranosyl]adenine triethylammonium salt for 2 hrs by HPLC analysis; type: physicochemical; conditions: pH 7.4, 2 h; summary of the method: as §1
# [5] = Aqueous stability in pH 1.2 simulated gastric fluid assessed as prodrug remaining at 100 uM after 2 hrs by HPLC method; type: physicochemical; conditions: simulated gi fluid, pH 1.2, 2 h; summary of the method: as §1
# [6] = Aqueous stability in pH 7.4 HEPES buffer assessed as prodrug remaining at 100 uM after 2 hrs by HPLC method; type: physicochemical; conditions: pH 7.4, 2 h; summary of the method: as §1
# Plasma [7] = assay: Half life in CD-1 mouse plasma assessed as N-(N-(((2R,3R,4R,5R)-5-(6-amino-9H-purin-9-yl)-4-fluoro-3-hydroxytetrahydrofuran-2-yl)methyl)sulfamoyl)-2-hydroxybenzamide by HPLC method; type: ADME, cell-free
# Summary of the method: (§2)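 Pooled female plasma (CD-1 mouse, Sprague-Dawley rat, human) preincubated 5 min at 37 °C, then spiked from a 10 mM DMSO stock; triplicate. Samples at 0–360 min quenched with equal volume 10% TCA, centrifuged, supernatant run on HPLC. Half-life or percentage remaining at 6 h derived.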
# Plasma [8] = assay: Stability in Sprague-Dawley rat plasma assessed as residual compound after 6 hrs by HPLC method; type: ADME, cell-free; summary of the method: as §2
# Plasma [9] = assay: Stability in human plasma assessed as residual compound after 6 hrs by HPLC method; type: ADME, cell-free; summary of the method: as §2
# Plasma [10] = assay: Stability in CD-1 mouse plasma assessed as residual compound after 6 hrs by HPLC method; type: ADME, cell-free; summary of the method: as §2
# [11] = Apparent permeability from apical to basolateral side in human Caco2 cells at 100 uM incubated for 2 hrs by HPLC method; type: ADME, cell-based; conditions: Caco-2
# Summary of the method: (§3)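 Caco-2 cells (passage 50–70) grown 21 days on 0.4 µm transwell inserts; wells with TER >300 Ωcm2 used. Apical CAB pH 6.0, basolateral CAB pH 7.4, preincubated 60 min at 65 rpm. Test compound 100 µM in donor with lucifer yellow for tight-junction integrity. Acceptor levels of prodrug plus hydrolyzed parent measured by HPLC over time with cumulative sampling. Papp = flux/(area × C0); efflux ratio = BL-AP/AP-BL.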
# [12] = Apparent permeability from basolateral to apical side in human Caco2 cells at 100 uM incubated for 2 hrs by HPLC method; type: ADME, cell-based; conditions: Caco-2; summary of the method: as §3
# [13] = Efflux ratio of permeability from basolateral to apical side over apical to basolateral side in human Caco2 cells incubated for 2 hrs by HPLC method; type: ADME, cell-based; conditions: Caco-2; summary of the method: as §3
# [14] = Permeability from apical to basolateral side in human Caco2 cells assessed as prodrug remaining in apical side for 2 hrs by HPLC method; type: ADME, cell-based; conditions: caco-2, 2 h
# Summary of the method: (§4)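 Bidirectional Caco-2 transwell run (21-day monolayers, TER >300 Ωcm2, apical pH 6.0 / basolateral pH 7.4 buffers, 100 µM donor). Intact prodrug left in the apical and basolateral compartments at 2 h quantified by reversed-phase HPLC, with hydrolysis to parent tracked.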
# [15] = Permeability from basolateral to apical side in human Caco2 cells assessed as prodrug remaining in apical side for 2 hrs by HPLC method; type: ADME, cell-based; conditions: caco-2, 2 h; summary of the method: as §4
# [16] = Permeability from apical to basolateral side in human Caco2 cells assessed as prodrug remaining in basolateral side for 2 hrs by HPLC method; type: ADME, cell-based; conditions: caco-2, 2 h; summary of the method: as §4
# [17] = Permeability from basolateral to apical side in human Caco2 cells assessed as prodrug remaining in basolateral side for 2 hrs by HPLC method; type: ADME, cell-based; conditions: caco-2, 2 h; summary of the method: as §4
# Plasma [18] = assay: Half life in Sprague-Dawley rat plasma assessed as N-(N-(((2R,3R,4R,5R)-5-(6-amino-9H-purin-9-yl)-4-fluoro-3-hydroxytetrahydrofuran-2-yl)methyl)sulfamoyl)-2-hydroxybenzamide by HPLC method; type: ADME, cell-free; summary of the method: as §2
smiles,measurement,setting,value
Nc1ncnc2c1ncn2[C@@H]1O[C@H](CNS(=O)(=O)NC(=O)c2ccccc2O)[C@@H](O)[C@H]1F,Retention_time,[1],8.9 min
same,Stability,[2],100%
same,Stability,[3],100%
same,Drug metabolism,[4],metabolite_detected
Nc1ncnc2c1ncn2[C@@H]1O[C@H](COS(=O)(=O)NC(=O)c2ccccc2O)[C@@H](O)[C@H]1O,Retention_time,[1],7.8 min
CCCCC(=O)O[C@H]1[C@@H](F)[C@H](n2cnc3c(N)ncnc32)O[C@@H]1CNS(=O)(=O)NC(=O)c1ccccc1O.CCN(CC)CC,Retention_time,[1],11.9 min
same,Stability,[5],98%
same,Stability,[6],100%
same,t1/2,Plasma [7],1.6 h
same,Stability,Plasma [8],53%
same,Stability,Plasma [9],66%
CCCCCCCCCCCC(=O)O[C@H]1[C@@H](F)[C@H](n2cnc3c(N)ncnc32)O[C@@H]1CNS(=O)(=O)NC(=O)c1ccccc1O.CCN(CC)CC,Retention_time,[1],9.9 min
same,Stability,[5],76%
same,Stability,[6],100%
same,t1/2,Plasma [7],1.6 h
same,Stability,Plasma [8],95%
same,Stability,Plasma [9],98%
CCC(CC)C(=O)O[C@H]1[C@@H](F)[C@H](n2cnc3c(N)ncnc32)O[C@@H]1CNS(=O)(=O)NC(=O)c1ccccc1O.CCN(CC)CC,Stability,[5],100%
same,Stability,[6],100%
same,Stability,Plasma [10],83%
same,Stability,Plasma [8],93%
same,Stability,Plasma [9],94%
same,"Papp A→B at 2 h, 100 µM",[11],0.5 ×10⁻⁶ cm/s
same,"Papp B→A at 2 h, 100 µM",[12],3.8 ×10⁻⁶ cm/s
same,efflux ratio at 2 h,[13],7.6
same,permeability,[14],97%
same,permeability,[15],78%
same,permeability,[16],90%
same,permeability,[17],99%
CCC(=O)O[C@H]1[C@@H](F)[C@H](n2cnc3c(N)ncnc32)O[C@@H]1CNS(=O)(=O)NC(=O)c1ccccc1O.CCN(CC)CC,Retention_time,[1],10 min
same,Stability,[5],97%
same,Stability,[6],100%
same,t1/2,Plasma [7],3.3 h
same,Stability,Plasma [8],58%
same,Stability,Plasma [9],70%
CC(C)C(=O)O[C@H]1[C@@H](F)[C@H](n2cnc3c(N)ncnc32)O[C@@H]1CNS(=O)(=O)NC(=O)c1ccccc1O.CCN(CC)CC,Retention_time,[1],10.7 min
same,Stability,[5],98%
same,Stability,[6],100%
same,t1/2,Plasma [7],3.7 h
same,Stability,Plasma [8],72%
same,"Papp A→B at 2 h, 100 µM",[11],0.4 ×10⁻⁶ cm/s
same,"Papp B→A at 2 h, 100 µM",[12],3.4 ×10⁻⁶ cm/s
same,efflux ratio at 2 h,[13],8.5
same,permeability,[14],88%
same,permeability,[15],53%
same,permeability,[16],73%
same,permeability,[17],95%
CCCCCCCC(=O)O[C@H]1[C@@H](F)[C@H](n2cnc3c(N)ncnc32)O[C@@H]1CNS(=O)(=O)NC(=O)c1ccccc1O.CCN(CC)CC,Retention_time,[1],13.7 min
same,Stability,[5],93%
same,Stability,[6],98%
same,t1/2,Plasma [7],0.7 h
same,Stability,Plasma [8],86%
same,"Papp A→B at 2 h, 100 µM",[11],3.9 ×10⁻⁶ cm/s
same,"Papp B→A at 2 h, 100 µM",[12],6.9 ×10⁻⁶ cm/s
same,efflux ratio at 2 h,[13],1.8
same,permeability,[14],29%
same,permeability,[15],1%
same,permeability,[16],3%
same,permeability,[17],90%
CC(=O)O[C@H]1[C@@H](F)[C@H](n2cnc3c(N)ncnc32)O[C@@H]1CNS(=O)(=O)NC(=O)c1ccccc1O.CCN(CC)CC,Retention_time,[1],9.5 min
same,Stability,[5],97%
same,Stability,[6],92%
same,t1/2,Plasma [7],4.6 h
same,t1/2,Plasma [18],5.7 h
same,Stability,Plasma [9],61%
same,"Papp A→B at 2 h, 100 µM",[11],1.1 ×10⁻⁶ cm/s
same,"Papp B→A at 2 h, 100 µM",[12],1.6 ×10⁻⁶ cm/s
same,efflux ratio at 2 h,[13],1.5
same,permeability,[14],93%
same,permeability,[15],88%
same,permeability,[16],81%
same,permeability,[17],86%
CCCC(=O)O[C@H]1[C@@H](F)[C@H](n2cnc3c(N)ncnc32)O[C@@H]1CNS(=O)(=O)NC(=O)c1ccccc1O.CCN(CC)CC,Retention_time,[1],10.4 min
same,Stability,[5],97%
same,Stability,[6],100%
same,t1/2,Plasma [7],2.2 h
same,Stability,Plasma [8],61%
same,Stability,Plasma [9],64%
same,"Papp A→B at 2 h, 100 µM",[11],0.5 ×10⁻⁶ cm/s
same,"Papp B→A at 2 h, 100 µM",[12],3.5 ×10⁻⁶ cm/s
same,efflux ratio at 2 h,[13],7
same,permeability,[14],74%
same,permeability,[15],15%
same,permeability,[16],63%
same,permeability,[17],93%
